In PubChem BioAssay AID743061 (The Scripps Research Institute Molecular Screening Center, 2013):
“And” between values parts separate entries of the source, which are not always exact repeats. Identical values can stand only once.

Molecular target: Methionine--tRNA ligase, mitochondrial (Homo sapiens) (UniProt Q96GW9)
Experiment: human mtMetRS tRNA charging inhibition – biochemical, radioactivity, round 1, selectivity assay for T. brucei MetRS inhibitor project, late-stage follow-up (AID 743061);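 note: 0% = DMSO with full reaction and 100% = DMSO wells lacking tRNA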
Conditions: recombinant human mtMetRS, [3H]Met tRNA charging, at 10 µM, stronger effect = higher value
Procedure, shortened: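 Material – recombinant human mitochondrial methionyl-tRNA synthetase (MetRS) · Input – 13 nM enzyme · Also added – 240 nM [3H]methionine with bulk E. coli tRNA acceptor · Compound dosing – 10 and 1 µM · Schedule – 15 min preincubation, 1 h reaction, room temperature · Detection – scintillation counts of TCA-precipitated charged tRNA on filters · Benchmarks – high DMSO, low without tRNA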

| SMILES | inhibition |
| --- | --- |
| O=C(Cn1cc(C(=O)C(=O)N2CCCC2)c2ccccc21)Nc1ccccc1 | -0.86% |
| O=C(Cn1cc(C(=O)C(=O)N2CCOCC2)c2ccccc21)NCc1ccccc1 | 10.3% |
| O=C(Cn1cc(C(=O)COc2ccccc2)c2ccccc21)Nc1cccc(C(F)(F)F)c1 | 3.08% |
| Cc1cccc2[nH]c(C3CCCN(C(=O)c4cccc5cccnc45)C3)nc12 (stereo not given) | 2.39% |
| CC(=O)N(CCc1ccccc1)C1CC(=O)N(c2ccc(Br)cc2)C1=O (stereo not given) | 2% |
| COc1ccc2[nH]c3nc(SCC(=O)Nc4ccc5c(c4)OCO5)nnc3c2c1 | 24.5% |
| O=C(CN1CCSC1=NCc1ccccc1)c1ccc(Cl)c(Cl)c1 | -25.5% |
| CC(=O)c1cn(CC(=O)Nc2cccc(C(F)(F)F)c2)c2ccccc12 | -0.68% |
| O=C(N/C(=C\c1cccnc1)c1nc2ccccc2[nH]1)c1cccc(Br)c1 | 4.89% |
| O=C(CC=NOCc1ccc([N+](=O)[O-])cc1)Nc1ccc(Cl)cc1 | 1.47% |
| CNC(=S)N(CCc1ccccc1)C1CC(=O)N(c2ccc(Br)cc2)C1=O (stereo not given) | 83.7% |
| CCN(CC)C(=O)C(=O)c1cn(CC(=O)Nc2cccc(C(F)(F)F)c2)c2ccccc12 | 40.8% |
| O=C(NCc1nc2ccccc2[nH]1)C1=C[C@H](c2ccccc2)C[C@H](OCc2ccc(CO)cc2)O1 | 12.7% |
| COc1ccccc1-n1c(SCC(=O)Nc2ccc(Cl)cc2)nc(O)c(Cc2ccccc2)c1=O | -19.7% |
| CC(=O)N(CCc1ccccc1)C1CC(=O)N(c2ccc(Cl)cc2)C1=O (stereo not given) | -2.95% |
| CN(CC(=O)Nc1ccc(Cl)cc1)C(=O)c1ccc(-n2cncn2)c([N+](=O)[O-])c1 | -19.1% |
| Brc1cnc2nc(SCc3nc4ccccc4[nH]3)[nH]c2c1 | -14.2% |
| Cc1cccc(C(=O)NCCc2nc3ccccc3n2CCOc2ccccc2)c1 | 4.57% |

| SMILES | inhibition |
| --- | --- |
| CCCCn1c(CCNC(=O)c2ccc(F)cc2)nc2ccccc21 | 5.87% |
| O=C(NCCc1nc2ccccc2[nH]1)c1ccc(Cl)c([N+](=O)[O-])c1 | 25.5% |
| CCCCCCCCCC1NC(C(=O)O)Cc2c1[nH]c1ccccc21 (stereo not given) | 9.9% |
| O=C(CSC1CC(=O)N(c2cccc(Cl)c2)C1=O)Nc1ccc(Br)cc1 (stereo not given) | 1.19% |
| O=C(NCc1nc2ccccc2[nH]1)C1=C[C@H](c2ccc3c(c2)OCO3)C[C@H](OCCCCO)O1 | 10.2% |
| O=C(Nc1ccc(F)c(Cl)c1)C1CC(=O)n2c(nc3ccccc32)N1 (stereo not given) | 4.32% and 12.5% |
| O=C(NCc1nc2ccccc2[nH]1)C1=C[C@H](C2CC2)C[C@H](OCc2ccc(CO)cc2)O1 | 12.6% |
| O=C(NCc1nc2ccccc2[nH]1)C1=C[C@H](c2csc3ccccc23)C[C@H](OCCCCO)O1 | 2.21% |
| O=C(Cn1cc(C(=O)C(=O)N2CCOCC2)c2ccccc21)NCC1CCCO1 (stereo not given) | 5.42% |
| O=C(NNC(=O)c1ccc(-n2cncn2)c([N+](=O)[O-])c1)c1ccc(Cl)cc1 | -21.4% |
| Oc1c(Cl)cc(Cl)cc1CNc1nc2ccccc2[nH]1 | 31.4% |
| O=C(NCCc1nc2ccccc2[nH]1)c1c(F)cccc1F | 0.73% |
| O=C(Cn1cnc2ccccc21)Nc1cccc([N+](=O)[O-])c1 | -2.2% |
| CCO[C@H]1OC(C(=O)NCc2nc3ccccc3[nH]2)=C[C@@H](c2ccc(Br)cc2)[C@@H]1CCCO | 11.7% |
| CCOC(=O)N1CCC(Nc2c(Nc3ccc(F)cc3)c(=O)c2=O)CC1 | -4.56% |
| O=C(CSc1nnc2c(n1)[nH]c1ccc(Br)cc12)NCc1ccccc1 | 21.6% |
| O=C(NCCc1nc2ccccc2[nH]1)c1ccc(Cl)cc1Cl | 48.7% |
